Measurements reported in ChEMBL document CHEMBL4325867, “Synthesis and biological evaluation of novel H6 analogues as drug resistance reversal agents” (Eur J Med Chem, 2019).

How the values were obtained:
[1] = molecular target: ATP-dependent translocase ABCB1 (Homo sapiens, UniProt P08183); assay: Reversal of P-gp-mediated drug resistance in human KBV cells assessed as potentiation of paclitaxel-induced cytotoxicity by measuring cell survival at 5 uM after 72 hrs by MTT assay (reference value: 98 +/- 19%); type: cell-based
ATP-dependent translocase ABCB1, sequence (P08183 whole entry): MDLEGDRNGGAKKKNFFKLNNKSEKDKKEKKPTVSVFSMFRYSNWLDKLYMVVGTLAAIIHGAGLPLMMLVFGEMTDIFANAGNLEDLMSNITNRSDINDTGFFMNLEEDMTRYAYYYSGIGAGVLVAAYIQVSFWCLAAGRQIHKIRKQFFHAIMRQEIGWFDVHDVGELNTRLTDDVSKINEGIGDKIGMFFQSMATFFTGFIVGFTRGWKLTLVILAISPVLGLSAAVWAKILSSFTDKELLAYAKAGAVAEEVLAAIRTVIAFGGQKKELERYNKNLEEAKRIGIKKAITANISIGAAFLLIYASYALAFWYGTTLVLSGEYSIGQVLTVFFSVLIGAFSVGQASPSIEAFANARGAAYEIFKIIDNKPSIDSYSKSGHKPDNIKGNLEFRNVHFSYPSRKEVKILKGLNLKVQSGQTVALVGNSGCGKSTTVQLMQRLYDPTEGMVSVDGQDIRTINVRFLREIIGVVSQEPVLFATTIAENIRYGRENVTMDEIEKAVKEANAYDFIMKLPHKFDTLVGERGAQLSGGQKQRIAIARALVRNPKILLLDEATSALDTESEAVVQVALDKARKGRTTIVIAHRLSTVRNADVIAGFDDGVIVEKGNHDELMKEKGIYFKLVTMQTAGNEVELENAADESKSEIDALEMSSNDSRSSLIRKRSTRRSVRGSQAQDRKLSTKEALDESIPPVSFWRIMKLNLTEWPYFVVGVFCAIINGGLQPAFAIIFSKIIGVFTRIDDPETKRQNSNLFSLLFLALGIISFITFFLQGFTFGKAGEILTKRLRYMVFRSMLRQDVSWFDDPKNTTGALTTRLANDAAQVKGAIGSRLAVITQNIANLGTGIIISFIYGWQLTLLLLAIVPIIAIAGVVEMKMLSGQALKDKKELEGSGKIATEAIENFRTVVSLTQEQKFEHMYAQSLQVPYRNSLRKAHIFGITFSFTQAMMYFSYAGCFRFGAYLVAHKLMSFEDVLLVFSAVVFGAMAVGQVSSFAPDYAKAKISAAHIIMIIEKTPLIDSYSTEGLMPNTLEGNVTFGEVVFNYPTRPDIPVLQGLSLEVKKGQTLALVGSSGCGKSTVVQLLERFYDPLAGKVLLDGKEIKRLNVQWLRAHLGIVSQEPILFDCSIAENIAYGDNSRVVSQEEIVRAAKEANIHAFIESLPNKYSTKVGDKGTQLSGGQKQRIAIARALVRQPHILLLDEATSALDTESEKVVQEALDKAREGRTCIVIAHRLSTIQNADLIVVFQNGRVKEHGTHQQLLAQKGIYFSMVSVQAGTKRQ

[2] = Cytotoxicity against human KBV cells assessed as cell survival at 5 uM after 72 hrs by MTT assay relative to control; type: cell-based; conditions: read-out: Survival
How it was run: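 KBV cells (RPMI-1640 with 10% heat-inactivated FCS, 37 °C, 5% CO2, log-phase) were seeded in 96-well plates and exposed to compound alone at 5 µM for 72 h. MTT was added and incubated, then DMSO was added. OD was read at 570 nm and survival rate was calculated.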

[3] = n-octanol/aqueous buffer solution partition coefficient, log P of the compound at pH 6.8 after 4 hrs by HPLC method; type: physicochemical
How it was run: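 Shake-flask partition between n-octanol and pH 6.8 buffer at a 1:1 ratio, room temperature, shaken 4 h. Compound concentration in each phase measured by HPLC.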

CC1(C)CC[C@]2(C(=O)N[C@@H](Cc3ccccc3)C(=O)O)CC[C@]3(C)C(=CC[C@@H]4[C@@]5(C)Cc6nccnc6[C@@](C)(CO)[C@@H]5CC[C@]43C)[C@@H]2C1
Survival [1]: 129% | viability at 72 h, 5 µM [2]: 94% | logD at 4 h [3]: -0.32

CC1(C)CC[C@]2(C(=O)O)CC[C@]3(C)C(C(=O)C[C@@H]4[C@@]5(C)CCC(=O)[C@@](C)(CO)[C@@H]5CC[C@]43C)[C@@H]2C1 (some centres not stated)
Survival [1]: 104% | viability at 72 h, 5 µM [2]: 102%

CC1(C)CC[C@]2(C(=O)On3nnc4ccc(Cl)cc43)CC[C@]3(C)C(=CC[C@@H]4[C@@]5(C)CC[C@H](O)[C@@](C)(CO)[C@@H]5CC[C@]43C)[C@@H]2C1
Survival [1]: 111% | viability at 72 h, 5 µM [2]: 97% | logD at 4 h [3]: -0.75

CC1(C)CC[C@]2(C(=O)O)CC[C@]3(C)C(=CC[C@@H]4[C@@]5(C)Cc6nccnc6[C@@](C)(COC(=O)c6ccccc6C(=O)O)[C@@H]5CC[C@]43C)[C@@H]2C1
Survival [1]: 85% | viability at 72 h, 5 µM [2]: 116% | logD at 4 h [3]: -0.66

CC1(C)CC[C@]2(C(=O)N3CCC[C@H]3C(=O)O)CC[C@]3(C)C(=CC[C@@H]4[C@@]5(C)Cc6nccnc6[C@@](C)(CO)[C@@H]5CC[C@]43C)[C@@H]2C1
Survival [1]: 91% | viability at 72 h, 5 µM [2]: 121% | logD at 4 h [3]: 0.38

CC(C)[C@H](NC(=O)[C@]12CCC(C)(C)C[C@H]1C1=CC[C@@H]3[C@@]4(C)Cc5nccnc5[C@@](C)(CO)[C@@H]4CC[C@@]3(C)[C@]1(C)CC2)C(=O)O
Survival [1]: 114% | viability at 72 h, 5 µM [2]: 83% | logD at 4 h [3]: -0.78

CC1(C)CC[C@]2(C(=O)On3nnc4ccc(Cl)cc43)CC[C@]3(C)C(C(=O)C[C@@H]4[C@@]5(C)CCC(=O)[C@@](C)(CO)[C@@H]5CC[C@]43C)[C@@H]2C1 (some centres not stated)
Survival [1]: 112% | viability at 72 h, 5 µM [2]: 98% | logD at 4 h [3]: 0.1

CC1(C)CC[C@]2(C(=O)O)CC[C@]3(C)C(=CC[C@@H]4[C@@]5(C)Cc6nccnc6[C@@](C)(COC(=O)C6CCCCC6C(=O)O)[C@@H]5CC[C@]43C)[C@@H]2C1 (some centres not stated)
Survival [1]: 100% | viability at 72 h, 5 µM [2]: 95% | logD at 4 h [3]: -0.33

C[C@H](NC(=O)[C@]12CCC(C)(C)C[C@H]1C1=CC[C@@H]3[C@@]4(C)Cc5nccnc5[C@@](C)(CO)[C@@H]4CC[C@@]3(C)[C@]1(C)CC2)C(=O)O
Survival [1]: 264% | viability at 72 h, 5 µM [2]: 98% | logD at 4 h [3]: -1.07

COc1ccc(CCN(C)CCCC(C#N)(c2ccc(OC)c(OC)c2)C(C)C)cc1OC (configuration not stated)
Survival [1]: 23%

CC1(C)CC[C@]2(C(=O)n3ccnc3)CC[C@]3(C)C(=CC[C@@H]4[C@@]5(C)CC[C@H](O)[C@@](C)(CO)[C@@H]5CC[C@]43C)[C@@H]2C1
logD at 4 h [3]: -0.4

CC1(C)CC[C@]2(C(=O)ONC(=O)CCC(=O)O)CC[C@]3(C)C(=CC[C@@H]4[C@@]5(C)Cc6nccnc6[C@@](C)(CO)[C@@H]5CC[C@]43C)[C@@H]2C1
Survival [1]: 112% | viability at 72 h, 5 µM [2]: 89% | logD at 4 h [3]: -0.78

CC1(C)CC[C@]2(C(=O)N[C@@H](CO)C(=O)O)CC[C@]3(C)C(=CC[C@@H]4[C@@]5(C)Cc6nccnc6[C@@](C)(CO)[C@@H]5CC[C@]43C)[C@@H]2C1
Survival [1]: 76% | viability at 72 h, 5 µM [2]: 102% | logD at 4 h [3]: -0.11

COC(=O)CCC(=O)NOC(=O)[C@]12CCC(C)(C)C[C@H]1C1=CC[C@@H]3[C@@]4(C)Cc5nccnc5[C@@](C)(CO)[C@@H]4CC[C@@]3(C)[C@]1(C)CC2
Survival [1]: 32% | viability at 72 h, 5 µM [2]: 86% | logD at 4 h [3]: -1.24

CC1(C)CC[C@]2(C(=O)On3nnc4cccnc43)CC[C@]3(C)C(=CC[C@@H]4[C@@]5(C)CC[C@H](O)[C@@](C)(CO)[C@@H]5CC[C@]43C)[C@@H]2C1
Survival [1]: 115% | viability at 72 h, 5 µM [2]: 94% | logD at 4 h [3]: -0.23

CC1(C)CC[C@]2(C(=O)O)CC[C@]3(C)C(=CC[C@@H]4[C@@]5(C)Cc6nccnc6[C@@](C)(COC(=O)CCC(=O)O)[C@@H]5CC[C@]43C)[C@@H]2C1
Survival [1]: 102% | viability at 72 h, 5 µM [2]: 96% | logD at 4 h [3]: -0.28

CC1(C)CC[C@]2(C(=O)O)CC[C@]3(C)C(=CC[C@@H]4[C@@]5(C)Cc6nccnc6[C@@](C)(CO)[C@@H]5CC[C@]43C)[C@@H]2C1
Survival [1]: 61% | viability at 72 h, 5 µM [2]: 89% | logD at 4 h [3]: 0.24

CC1(C)CC[C@]2(C(=O)OCCCCOC(=O)[C@]34CCC(C)(C)C[C@H]3C3=CC[C@@H]5[C@@]6(C)CC[C@H](O)[C@@](C)(CO)[C@@H]6CC[C@@]5(C)[C@]3(C)CC4)CC[C@]3(C)C(=CC[C@@H]4[C@@]5(C)CC[C@H](O)[C@@](C)(CO)[C@@H]5CC[C@]43C)[C@@H]2C1
Survival [1]: 44% | viability at 72 h, 5 µM [2]: 92%

CC1(C)CC[C@]2(C(=O)OCCCCCOC(=O)[C@]34CCC(C)(C)C[C@H]3C3=CC[C@@H]5[C@@]6(C)CC[C@H](O)[C@@](C)(CO)[C@@H]6CC[C@@]5(C)[C@]3(C)CC4)CC[C@]3(C)C(=CC[C@@H]4[C@@]5(C)CC[C@H](O)[C@@](C)(CO)[C@@H]5CC[C@]43C)[C@@H]2C1
Survival [1]: 42% | viability at 72 h, 5 µM [2]: 123%

CC1(C)CC[C@]2(C(=O)N[C@@H](CCC(=O)O)C(=O)O)CC[C@]3(C)C(=CC[C@@H]4[C@@]5(C)Cc6nccnc6[C@@](C)(CO)[C@@H]5CC[C@]43C)[C@@H]2C1
Survival [1]: 80% | viability at 72 h, 5 µM [2]: 91% | logD at 4 h [3]: -0.66

CC(C)C[C@H](NC(=O)[C@]12CCC(C)(C)C[C@H]1C1=CC[C@@H]3[C@@]4(C)Cc5nccnc5[C@@](C)(CO)[C@@H]4CC[C@@]3(C)[C@]1(C)CC2)C(=O)O
Survival [1]: 76% | viability at 72 h, 5 µM [2]: 130% | logD at 4 h [3]: 0.08

CC1(C)CC[C@]2(C(=O)On3nnc4ccccc43)CC[C@]3(C)C(C(=O)C[C@@H]4[C@@]5(C)CCC(=O)[C@@](C)(CO)[C@@H]5CC[C@]43C)[C@@H]2C1 (some centres not stated)
Survival [1]: 127% | viability at 72 h, 5 µM [2]: 110% | logD at 4 h [3]: 0.14

CC1(C)CC[C@]2(C(=O)OCCN)CC[C@]3(C)C(=CC[C@@H]4[C@@]5(C)Cc6nccnc6[C@@](C)(CO)[C@@H]5CC[C@]43C)[C@@H]2C1
Survival [1]: 24% | viability at 72 h, 5 µM [2]: 116% | logD at 4 h [3]: 0.36

CC1(C)CC[C@]2(C(=O)OCCOC(=O)[C@]34CCC(C)(C)C[C@H]3C3=CC[C@@H]5[C@@]6(C)CC[C@H](O)[C@@](C)(CO)[C@@H]6CC[C@@]5(C)[C@]3(C)CC4)CC[C@]3(C)C(=CC[C@@H]4[C@@]5(C)CC[C@H](O)[C@@](C)(CO)[C@@H]5CC[C@]43C)[C@@H]2C1
Survival [1]: 37% | viability at 72 h, 5 µM [2]: 136%

CC1(C)CC[C@]2(C(=O)OCCCOC(=O)[C@]34CCC(C)(C)C[C@H]3C3=CC[C@@H]5[C@@]6(C)CC[C@H](O)[C@@](C)(CO)[C@@H]6CC[C@@]5(C)[C@]3(C)CC4)CC[C@]3(C)C(=CC[C@@H]4[C@@]5(C)CC[C@H](O)[C@@](C)(CO)[C@@H]5CC[C@]43C)[C@@H]2C1
Survival [1]: 45% | viability at 72 h, 5 µM [2]: 107%

CC1(C)CC[C@]2(C(=O)O)CC[C@]3(C)C(=CC[C@@H]4[C@@]5(C)CC[C@H](O)[C@@](C)(CO)[C@@H]5CC[C@]43C)[C@@H]2C1 [HEDERAGENIN]
Survival [1]: 100%
